Test results published in ChEMBL document CHEMBL4689842, “EUbOPEN Chemogenomics Library wave 1” (2021).

Test system: Fibroblast
Experiment: Multiplex assay against human fibroblast
Format: toxicity, cell-based
How it was run: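 Live cells were stained at seeding with Hoechst33342, BioTracker Green Microtubule Cytoskeleton Dye, MitoTracker Red and Annexin V Alexa Fluor 680. Following compound addition, they were imaged on a CQ1 microscope at 37°C and 5% CO2 and gated by CellPathfinder machine learning into Hoechst high-intensity objects or normal cells, with normal cells split into healthy, pyknosed or fragmented nuclei and pyknosed cells into mitotic or apoptotic. Tubulin, mitochondrial-mass and membrane-permeability phenotypes are per cents of healthy-nucleus cells.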

[1] = 12 h, 1 µM, compound concentration 1 uM, replicate 1
[2] = 12 h, 1 µM, compound concentration 1 uM, replicate 2
[3] = 12 h, 10 µM, compound concentration 10 uM, replicate 1
[4] = 12 h, 10 µM, compound concentration 10 uM, replicate 2
[5] = 24 h, 1 µM, compound concentration 1 uM, replicate 1
[6] = 24 h, 1 µM, compound concentration 1 uM, replicate 2
[7] = 24 h, 10 µM, compound concentration 10 uM, replicate 1
[8] = 24 h, 10 µM, compound concentration 10 uM, replicate 2
[9] = 48 h, 1 µM, compound concentration 1 uM, replicate 1
[10] = 48 h, 1 µM, compound concentration 1 uM, replicate 2
[11] = 48 h, 10 µM, compound concentration 10 uM, replicate 1
[12] = 48 h, 10 µM, compound concentration 10 uM, replicate 2

COc1ccc(NS(=O)(=O)c2sc3ccc(Cl)cc3c2C)cc1N1CCNCC1.Cl
Population Apoptotic (%) [1]: 50%
Population Fragmented Nuclei (%) [1]: 25%
Population Healthy Nuclei (%) [1]: 38%
Population Hoechst High Intensity Objects (%) [1]: 10%
Population Membrane Permeable-Phenotype (%) [1]: 30%
Population Mitochondria Different-Phenotype (%) [1]: 4%
Population Mitotic Cells (%) [1]: 50%
Population Normal (%) [1]: 89%
Population Pyknosed Nuclei (%) [1]: 35%
Population Tubulin-Different-Phenotype (%) [1]: 30%
Total Cell Count [1]: 125
Population Apoptotic (%) [2]: 28%
Population Fragmented Nuclei (%) [2]: 13%
Population Healthy Nuclei (%) [2]: 69%
Population Hoechst High Intensity Objects (%) [2]: 12%
Population Membrane Permeable-Phenotype (%) [2]: 0%
Population Mitochondria Different-Phenotype (%) [2]: 26%
Population Mitotic Cells (%) [2]: 71%
Population Normal (%) [2]: 87%
Population Pyknosed Nuclei (%) [2]: 16%
Population Tubulin-Different-Phenotype (%) [2]: 10%
Total Cell Count [2]: 69
Population Apoptotic (%) [3]: 75%
Population Fragmented Nuclei (%) [3]: 33%
Population Healthy Nuclei (%) [3]: 47%
Population Hoechst High Intensity Objects (%) [3]: 22%
Population Membrane Permeable-Phenotype (%) [3]: 1%
Population Mitochondria Different-Phenotype (%) [3]: 40%
Population Mitotic Cells (%) [3]: 24%
Population Normal (%) [3]: 77%
Population Pyknosed Nuclei (%) [3]: 19%
Population Tubulin-Different-Phenotype (%) [3]: 88%
Total Cell Count [3]: 217
Population Apoptotic (%) [4]: 61%
Population Fragmented Nuclei (%) [4]: 14%
Population Healthy Nuclei (%) [4]: 56%
Population Hoechst High Intensity Objects (%) [4]: 4%
Population Membrane Permeable-Phenotype (%) [4]: 25%
Population Mitochondria Different-Phenotype (%) [4]: 100%
Population Mitotic Cells (%) [4]: 38%
Population Normal (%) [4]: 95%
Population Pyknosed Nuclei (%) [4]: 29%
Population Tubulin-Different-Phenotype (%) [4]: 94%
Total Cell Count [4]: 49
Population Apoptotic (%) [5]: 40%
Population Fragmented Nuclei (%) [5]: 26%
Population Healthy Nuclei (%) [5]: 52%
Population Hoechst High Intensity Objects (%) [5]: 11%
Population Membrane Permeable-Phenotype (%) [5]: 25%
Population Mitochondria Different-Phenotype (%) [5]: 3%
Population Mitotic Cells (%) [5]: 60%
Population Normal (%) [5]: 88%
Population Pyknosed Nuclei (%) [5]: 20%
Population Tubulin-Different-Phenotype (%) [5]: 42%
Total Cell Count [5]: 136
Population Apoptotic (%) [6]: 33%
Population Fragmented Nuclei (%) [6]: 10%
Population Healthy Nuclei (%) [6]: 77%
Population Hoechst High Intensity Objects (%) [6]: 3%
Population Membrane Permeable-Phenotype (%) [6]: 5%
Population Mitochondria Different-Phenotype (%) [6]: 13%
Population Mitotic Cells (%) [6]: 66%
Population Normal (%) [6]: 96%
Population Pyknosed Nuclei (%) [6]: 12%
Population Tubulin-Different-Phenotype (%) [6]: 5%
Total Cell Count [6]: 67
Population Apoptotic (%) [7]: 72%
Population Fragmented Nuclei (%) [7]: 23%
Population Healthy Nuclei (%) [7]: 51%
Population Hoechst High Intensity Objects (%) [7]: 25%
Population Membrane Permeable-Phenotype (%) [7]: 9%
Population Mitochondria Different-Phenotype (%) [7]: 50%
Population Mitotic Cells (%) [7]: 27%
Population Normal (%) [7]: 74%
Population Pyknosed Nuclei (%) [7]: 25%
Population Tubulin-Different-Phenotype (%) [7]: 80%
Total Cell Count [7]: 226
Population Apoptotic (%) [8]: 68%
Population Fragmented Nuclei (%) [8]: 16%
Population Healthy Nuclei (%) [8]: 47%
Population Hoechst High Intensity Objects (%) [8]: 2%
Population Membrane Permeable-Phenotype (%) [8]: 55%
Population Mitochondria Different-Phenotype (%) [8]: 97%
Population Mitotic Cells (%) [8]: 32%
Population Normal (%) [8]: 97%
Population Pyknosed Nuclei (%) [8]: 35%
Population Tubulin-Different-Phenotype (%) [8]: 91%
Total Cell Count [8]: 51
Population Apoptotic (%) [9]: 66%
Population Fragmented Nuclei (%) [9]: 38%
Population Healthy Nuclei (%) [9]: 47%
Population Hoechst High Intensity Objects (%) [9]: 20%
Population Membrane Permeable-Phenotype (%) [9]: 17%
Population Mitochondria Different-Phenotype (%) [9]: 0%
Population Mitotic Cells (%) [9]: 33%
Population Normal (%) [9]: 79%
Population Pyknosed Nuclei (%) [9]: 14%
Population Tubulin-Different-Phenotype (%) [9]: 21%
Total Cell Count [9]: 134
Population Apoptotic (%) [10]: 100%
Population Fragmented Nuclei (%) [10]: 53%
Population Healthy Nuclei (%) [10]: 45%
Population Hoechst High Intensity Objects (%) [10]: 25%
Population Membrane Permeable-Phenotype (%) [10]: 9%
Population Mitochondria Different-Phenotype (%) [10]: 1%
Population Mitotic Cells (%) [10]: 0%
Population Normal (%) [10]: 74%
Population Pyknosed Nuclei (%) [10]: 1%
Population Tubulin-Different-Phenotype (%) [10]: 49%
Total Cell Count [10]: 219
Population Apoptotic (%) [11]: 86%
Population Fragmented Nuclei (%) [11]: 33%
Population Healthy Nuclei (%) [11]: 44%
Population Hoechst High Intensity Objects (%) [11]: 42%
Population Membrane Permeable-Phenotype (%) [11]: 10%
Population Mitochondria Different-Phenotype (%) [11]: 46%
Population Mitotic Cells (%) [11]: 13%
Population Normal (%) [11]: 57%
Population Pyknosed Nuclei (%) [11]: 21%
Population Tubulin-Different-Phenotype (%) [11]: 73%
Total Cell Count [11]: 191
Population Apoptotic (%) [12]: 93%
Population Fragmented Nuclei (%) [12]: 34%
Population Healthy Nuclei (%) [12]: 26%
Population Hoechst High Intensity Objects (%) [12]: 24%
Population Membrane Permeable-Phenotype (%) [12]: 22%
Population Mitochondria Different-Phenotype (%) [12]: 54%
Population Mitotic Cells (%) [12]: 6%
Population Normal (%) [12]: 75%
Population Pyknosed Nuclei (%) [12]: 39%
Population Tubulin-Different-Phenotype (%) [12]: 72%
Total Cell Count [12]: 111
